In publication PMC5221799 (International Journal of Nanomedicine, 2016):
Like-named read-outs stand apart in the source and are kept apart here.

Experiments:
MCF7/ADR cells = experiment: Annexin V-FITC/propidium iodide apoptosis assay by flow cytometry; assay type: cell-based, human; conditions: 48 hours of incubation, Dox 20 μM
Method in brief: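 MCF7/ADR cells (DMEM, 10% FBS; resistance kept with 1 μg/mL Dox, withdrawn 1 week before use) seeded at 10^5 cells/well and left 24 h. Treated with free Dox or nanoparticles (Dox 20 μM and/or anti-miR21 213.3 nM) for 48 h. Cells were washed, trypsinised, and stained with annexin V–FITC/PI for 15 min at room temperature in the dark, then analysed by flow cytometry. Untreated cells served as blanks; three repeats.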

[1] = system: MCF7/ADR (Dox-resistant) cells; experiment: CCK-8 cytotoxicity assay in MCF7/ADR cells; assay type: cell-based, human; conditions: for IC50: read-out: IC50 of Dox or equivalent NLS-Dox, MCF7/ADR cells, CCK-8, mean ± SD (n=5)
Method in brief: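 CCK-8 assay in MCF7 and MCF7/ADR cells (Dox withdrawn from resistant line 1 week prior). Cells seeded at 0.5×10^4/well, grown overnight, then exposed to a concentration range for 48 or 96 h. CCK-8 was added for 1 h at 37°C and A450 read. Viability = (Asample−Ablank)/(Anon-treated−Ablank)×100%. n=5.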

MCF7/ADR xenografts = experiment: In vivo antitumor efficacy in MCF7/ADR xenografts; design: species or system BALB/c nude mice; conditions: tail vein every 3 days five times, n=6

In the case of `COc1cccc2c1C(=O)c1c(O)c3c(c(O)c1C2=O)C[C@@](O)(C(=O)CO)C[C@@H]3O[C@H]1C[C@H](N)[C@H](O)[C@H](C)O1` [Free Dox, doxorubicin], the apoptotic cells (MCF7/ADR cells) is reported as 10.75%, the “IC50 in MCF7/ADR cells relative to parent MCF7 cells” value ([1]; 48 hours incubation) is reported as “over 20 fold” and the IC50 ([1]; 48 hours) is reported as 49.4 ± 2.58 µM. For the same compound, the IC50 ([1]; 96 hours) was 30 ± 1.46 µM, the “effect on growth of MCF7/ADR xenografts” value (MCF7/ADR xenografts; free Dox 7.6 mg/kg) was “slight inhibitory effect” and the “body weight change of tumor-bearing mice” value (MCF7/ADR xenografts; measured for 3 weeks) was “significant weight loss”.
